Measured values taken from ChEMBL document CHEMBL1157681 (Bioorg Med Chem, 2010).
The source made the active and inactive calls. The calls are words filed in the database; no cut-off is given here.

Experiments:
SK-BR-3 [1] = assay: Antiproliferative activity against human SKBR3 cells after 72 hrs by MTS/PMS assay; format: functional, cell-based; conditions: SK-BR-3, 72 h
Outline: (§1)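 Cells grown at 37 °C in humidified 5% CO2, seeded at 2000/well and left to attach overnight. Compound added at varying concentrations in DMSO (1% final) for 72 h. Viable cells read by MTS/PMS, normalized to 1% DMSO wells as 100% proliferation. IC50 taken from separate experiments run in triplicate.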

MCF7 [2] = assay: Antiproliferative activity against human MCF7 cells after 72 hrs by MTS/PMS assay; format: functional, cell-based; conditions: MCF7, 72 h; outline: as §1
SK-BR-3 [3] = assay: Ratio of IC50 for human SK-BR-3 cells to IC50 for human MCF7 cells; format: functional
[4] = target: Heat shock protein HSP 90-beta (Homo sapiens) (UniProt P08238); assay: Inhibition of HSP90 in human MCF7 cells assessed as induction of HSP90 client protein Her2 degradation after 24 hrs by Western blot analysis; format: cell-based
Sequence of Heat shock protein HSP 90-beta (Homo sapiens) (P08238 whole entry): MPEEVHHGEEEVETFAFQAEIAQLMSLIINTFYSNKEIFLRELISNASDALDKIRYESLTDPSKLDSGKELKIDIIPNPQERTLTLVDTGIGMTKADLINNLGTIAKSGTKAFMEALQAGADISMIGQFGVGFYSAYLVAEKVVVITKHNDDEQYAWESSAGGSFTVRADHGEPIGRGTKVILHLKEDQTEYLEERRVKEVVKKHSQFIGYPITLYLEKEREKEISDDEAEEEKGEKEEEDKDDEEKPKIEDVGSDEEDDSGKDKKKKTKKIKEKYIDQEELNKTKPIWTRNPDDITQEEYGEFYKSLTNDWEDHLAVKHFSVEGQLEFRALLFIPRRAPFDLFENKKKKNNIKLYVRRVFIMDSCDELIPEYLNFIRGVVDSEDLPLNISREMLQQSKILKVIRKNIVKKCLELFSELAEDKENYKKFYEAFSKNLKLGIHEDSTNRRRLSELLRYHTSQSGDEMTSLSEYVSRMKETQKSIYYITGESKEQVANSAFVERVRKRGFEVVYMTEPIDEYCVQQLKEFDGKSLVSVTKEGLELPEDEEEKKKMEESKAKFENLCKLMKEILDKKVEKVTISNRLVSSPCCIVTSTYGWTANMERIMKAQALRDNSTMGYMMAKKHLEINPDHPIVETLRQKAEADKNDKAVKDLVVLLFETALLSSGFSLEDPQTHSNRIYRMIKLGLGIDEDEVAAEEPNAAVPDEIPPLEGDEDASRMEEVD
Outline: (§2)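 MCF-7 cells exposed 24 h to various concentrations in DMSO (1% final) or vehicle. Cells lysed in RIPA with 1 mM PMSF, 2 mM orthovanadate and protease inhibitors, 1 h on ice, then clarified at 14000g for 10 min at 4 °C; protein by BCA. 20 μg protein run under reducing conditions, blotted to nitrocellulose, probed with specific antibodies plus HRP secondary, read by chemiluminescence; β-actin also probed.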

[5] = target: Heat shock protein HSP 90-beta (Homo sapiens) (UniProt P08238); assay: Inhibition of HSP90 in human MCF7 cells assessed as induction of HSP90 client protein cRaf degradation after 24 hrs by Western blot analysis; format: cell-based; outline: as §2
MCF7 [6] = assay: Inhibition of heat shock response-induced increase in HSP90 protein level in human MCF7 cells at 1 to 100 uM after 24 hrs by Western blot analysis; format: functional, cell-based

IC50 (SK-BR-3 [1]) [µM]	IC50 (MCF7 [2]) [µM]	Activity [4]	Activity [5]	SMILES	Ratio IC50 (SK-BR-3 [3])	inhibition (MCF7 [6])
> 100	> 100			Cc1c(O)ccc2c(=O)c(-c3ccc4c(c3)OCO4)coc12		
2				CO[C@@H]1[C@@H](O)[C@@H](O)[C@H](Oc2ccc3cc(NC(=O)CCCCC(=O)Nc4cc5ccc(O[C@@H]6OC(C)(C)[C@H](OC)[C@@H](O)[C@H]6O)cc5oc4=O)c(=O)oc3c2)OC1(C)C		
> 100	49.2			CC(C)=CCc1cc2c(=O)c(-c3ccc4c(c3)OCO4)coc2c(C)c1O		
> 100	> 100			CC(=O)Nc1coc2cc(O)ccc2c1=O		
> 100	> 100			CC(=O)Nc1coc2cc(O)cc(O)c2c1=O		
> 100	> 100			CC(=O)Oc1ccc2c(=O)c(-c3ccc4c(c3)OCO4)coc2c1C		
> 100	> 100			CC(=O)Oc1ccc2c(=O)c(-c3ccc4c(c3)OCO4)coc2c1		
21.4	18.4			CO[C@@H]1[C@@H](O)[C@@H](O)[C@H](Oc2ccc3c(=O)c(-c4ccc5c(c4)OCO5)coc3c2C)OC1(C)C		
> 100	> 100			CC(=O)Nc1cc(=O)c2cc(OC(C)=O)ccc2o1		
> 100	> 100			CO[C@@H]1[C@@H](O)[C@@H](O)[C@H](Oc2ccc3c(=O)c(NC(C)=O)coc3c2C)OC1(C)C		
17	4.8			COc1cccc(-c2cc(C(=O)Nc3coc4c(C)c(OC(C)=O)ccc4c3=O)ccc2OC)c1		
33.8	14.7			COc1cccc(-c2cc(C(=O)Nc3cc(=O)c4cc(O[C@@H]5OC(C)(C)[C@H](OC)[C@@H](O)[C@H]5O)ccc4o3)ccc2OC)c1		
> 100	> 100			COc1cccc(-c2cc(C(=O)Nc3cc(=O)c4cc(OC(C)=O)ccc4o3)ccc2OC)c1		
18	9.2			CO[C@@H]1[C@@H](O)[C@@H](O)[C@H](Oc2ccc3c(=O)c(-c4ccc5c(c4)OCO5)coc3c2)OC1(C)C		
21.3	9.7			COc1cccc(-c2cc(C(=O)Nc3coc4cc(O)cc(O)c4c3=O)ccc2OC)c1	1.9	
> 100	> 100			CC(=O)Nc1coc2c(C)c(O)ccc2c1=O		
46	51.6			COc1cccc(-c2cc(C(=O)Nc3coc4c(C)c(O[C@@H]5OC(C)(C)[C@H](OC)[C@@H](O)[C@H]5O)ccc4c3=O)ccc2OC)c1		
> 100	> 100			CO[C@@H]1[C@@H](O)[C@@H](O)[C@H](Oc2cc(O)c3c(=O)c(NC(C)=O)coc3c2)OC1(C)C		
> 100	> 100			CC(=O)Oc1cc(O)c2c(=O)c(-c3ccc4c(c3)OCO4)coc2c1		

IC50 (SK-BR-3 [1]) [µM]	IC50 (MCF7 [2]) [µM]	Activity [4]	Activity [5]	SMILES	Ratio IC50 (SK-BR-3 [3])	inhibition (MCF7 [6])
3.3	5.1			COc1cccc(-c2cc(C(=O)Nc3coc4cc(OC(C)=O)cc(O)c4c3=O)ccc2OC)c1		
29	25.2	Dose-dependent effect	Dose-dependent effect	COc1cccc(-c2cc(C(=O)Nc3coc4cc(O[C@@H]5OC(C)(C)[C@H](OC)[C@@H](O)[C@H]5O)ccc4c3=O)ccc2OC)c1		Active
18.4	9.5			COc1cccc(-c2cc(C(=O)Nc3coc4cc(OC(C)=O)ccc4c3=O)ccc2OC)c1		
> 100	> 100			CC(=O)Nc1cc(=O)c2cc(O)ccc2o1		
> 100	> 100			O=c1c(-c2ccc3c(c2)OCO3)coc2cc(O)ccc12 [PSEUDOBAPTOGENIN]		
36.5	13.1			CC(C)=CCc1cc2c(=O)c(-c3ccc4c(c3)OCO4)coc2cc1O		
19.6	10.5			COc1cccc(-c2cc(C(=O)Nc3cc(=O)c4cc(O)ccc4o3)ccc2OC)c1		
> 100	93.7			CC(=O)Nc1coc2cc(OC(C)=O)cc(O)c2c1=O		
> 100	> 100			CC(=O)Nc1coc2cc(OC(C)=O)ccc2c1=O		
44.1	4.9			COc1cccc(-c2cc(C(=O)Nc3coc4c(C)c(O)ccc4c3=O)ccc2OC)c1	1.9	
	11.9			CC(C)=CCc1c(O)cc2occ(-c3ccc4c(c3)OCO4)c(=O)c2c1O [DERRUBONE]		
> 100	> 100			CO[C@@H]1[C@@H](O)[C@@H](O)[C@H](Oc2cc(O)c3c(=O)c(-c4ccc5c(c4)OCO5)coc3c2)OC1(C)C		
> 100	70			O=c1c(-c2ccc3c(c2)OCO3)coc2cc(O)cc(O)c12		
> 100	> 100			CO[C@@H]1[C@@H](O)[C@@H](O)[C@H](Oc2ccc3c(=O)c(NC(C)=O)coc3c2)OC1(C)C		
> 100	> 100			CC(=O)Nc1coc2c(C)c(OC(C)=O)ccc2c1=O		
> 100	> 100			CO[C@@H]1[C@@H](O)[C@@H](O)[C@H](Oc2ccc3oc(NC(C)=O)cc(=O)c3c2)OC1(C)C		
19.4	23.6			COc1cccc(-c2cc(C(=O)Nc3coc4cc(O[C@@H]5OC(C)(C)[C@H](OC)[C@@H](O)[C@H]5O)cc(O)c4c3=O)ccc2OC)c1		
37.1	8.6			COc1cccc(-c2cc(C(=O)Nc3coc4cc(O)ccc4c3=O)ccc2OC)c1	1.9	
